Data set [1] is filed under the species Mus musculus. Description: In Vitro evaluation for the CF1 liver enzyme activity on phosphatidate phosphohydrolase at concentration 100 uM. Put shortly:
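Mouse liver enzymes assayed in vitro on 10% homogenates of CF1 male mouse liver, with test drug added at 50–200 μM. Each enzyme follows a published procedure. Protein is measured by Lowry. Activity is given as % of untreated control (X ± SD, N = 6).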

Data set [2] concerns Rattus norvegicus. Description: Compound was evaluated for the hypolipidemic activity at 20 mg/kg per day orally for 14 days on neutral lipids content in rat LDL. It is filed as functional. The settings on record: route oral. Put shortly: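 Male Sprague–Dawley rats (~300 g) were dosed orally each day. Blood was drawn from the abdominal vein. Lipoprotein fractions (chylomicron, VLDL, LDL, HDL) were separated by the Hatch–Lees and Havel methods. Each fraction was assayed for cholesterol, triglyceride (enzymatic kit), neutral lipids, phospholipids and Lowry protein. Values are % of 1% CMC vehicle control, N = 6.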

Data set [3] relates to Rattus norvegicus. Description: Compound was evaluated for the hypolipidemic activity at 20 mg/kg per day orally for 14 days on phospholipids content in rat small intestine. Particulars: route oral. Type of data set: functional. Put shortly:
(§1)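 Male Sprague–Dawley rats were dosed orally for 14 days. Liver, small intestine and a 24-h fecal collection were lipid-extracted. Extracts were assayed for cholesterol (modified Liebermann–Burchard), triglyceride (enzymatic kit), neutral lipids, phospholipids and protein. Values are % of 1% CMC vehicle control, mean ± SD, N = 6.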

Data set [4] concerns Mus musculus. The data set can be described thus: In Vivo effect for the hypolipidemic activity on phosphatidate phosphohydrolase in CF1 mice after 16 days administered orally at a dose of 60 mg/kg. It is filed as organism-based. Also noted: dose 60 mg/kg. The essentials:
(§2)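 CF1 male mice are dosed orally at 10–60 mg/kg per day for 16 days, with 1% CMC as the control vehicle. Liver is homogenized at 10% in 0.25 M sucrose + 0.001 M EDTA, pH 7.2. Enzymes are assayed by literature methods, with Lowry protein. Activity is given as % of control (X ± SD, N = 6), with p from Student's t test.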

For data set [5], the target named is T1, ATP-citrate synthase (Mus musculus) (UniProt Q91V92).
T1 sequence (whole entry): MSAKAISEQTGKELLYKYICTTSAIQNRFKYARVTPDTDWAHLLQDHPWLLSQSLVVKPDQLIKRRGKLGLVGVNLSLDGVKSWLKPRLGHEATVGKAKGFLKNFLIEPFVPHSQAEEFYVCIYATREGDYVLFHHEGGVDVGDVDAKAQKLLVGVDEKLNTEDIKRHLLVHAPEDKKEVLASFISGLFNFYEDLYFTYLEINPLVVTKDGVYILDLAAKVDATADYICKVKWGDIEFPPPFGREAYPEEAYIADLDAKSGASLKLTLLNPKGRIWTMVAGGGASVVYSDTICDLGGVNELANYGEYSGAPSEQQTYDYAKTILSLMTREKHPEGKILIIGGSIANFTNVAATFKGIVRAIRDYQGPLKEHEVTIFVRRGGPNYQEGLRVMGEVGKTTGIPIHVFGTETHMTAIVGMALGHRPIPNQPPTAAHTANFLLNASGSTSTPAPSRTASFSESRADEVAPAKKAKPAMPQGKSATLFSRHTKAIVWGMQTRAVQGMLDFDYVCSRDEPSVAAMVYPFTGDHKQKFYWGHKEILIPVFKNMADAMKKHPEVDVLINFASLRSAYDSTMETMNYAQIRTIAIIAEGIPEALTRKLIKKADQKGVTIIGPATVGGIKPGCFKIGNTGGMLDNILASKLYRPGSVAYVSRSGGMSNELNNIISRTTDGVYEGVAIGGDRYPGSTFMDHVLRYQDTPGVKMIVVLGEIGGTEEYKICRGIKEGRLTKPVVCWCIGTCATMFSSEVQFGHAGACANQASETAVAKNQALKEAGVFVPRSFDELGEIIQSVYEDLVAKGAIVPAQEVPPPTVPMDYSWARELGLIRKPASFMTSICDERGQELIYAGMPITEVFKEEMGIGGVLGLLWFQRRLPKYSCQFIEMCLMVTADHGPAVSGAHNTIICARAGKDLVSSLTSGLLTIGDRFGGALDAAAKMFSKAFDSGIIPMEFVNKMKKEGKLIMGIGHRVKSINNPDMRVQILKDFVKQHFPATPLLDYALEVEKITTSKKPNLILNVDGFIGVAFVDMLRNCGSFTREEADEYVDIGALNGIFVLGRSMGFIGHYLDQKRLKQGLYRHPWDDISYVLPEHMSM
The data set can be described thus: In Vitro evaluation for the CF1 liver enzyme activity on ATP-Citrate Lyase exchange at concentration 100 uM. The essentials: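 Liver was taken from CF1 male mice and made into 10% homogenates, which were incubated with test compound at 50, 100 or 200 µM. Each enzyme was assayed by its literature method, and protein was measured by Lowry. N = 6. Activity is expressed as % of untreated control ± SD.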

Data set [6] addresses T2, Sterol O-acyltransferase 1 (Mus musculus) (UniProt Q61263).
T2 sequence (whole entry): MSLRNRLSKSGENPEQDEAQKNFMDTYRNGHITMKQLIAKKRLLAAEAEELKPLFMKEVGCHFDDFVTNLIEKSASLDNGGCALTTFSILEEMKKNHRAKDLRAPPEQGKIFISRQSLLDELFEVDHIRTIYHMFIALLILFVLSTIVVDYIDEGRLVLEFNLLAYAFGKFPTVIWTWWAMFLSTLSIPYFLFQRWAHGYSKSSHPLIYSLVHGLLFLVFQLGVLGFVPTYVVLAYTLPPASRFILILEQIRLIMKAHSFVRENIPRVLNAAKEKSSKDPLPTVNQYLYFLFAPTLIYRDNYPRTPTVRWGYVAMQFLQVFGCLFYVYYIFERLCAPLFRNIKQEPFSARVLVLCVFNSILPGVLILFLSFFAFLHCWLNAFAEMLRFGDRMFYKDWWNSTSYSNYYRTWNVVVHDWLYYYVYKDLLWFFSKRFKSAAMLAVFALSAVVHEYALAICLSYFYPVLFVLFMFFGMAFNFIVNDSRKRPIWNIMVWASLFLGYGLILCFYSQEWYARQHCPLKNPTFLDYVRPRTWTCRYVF
Description: In Vivo effect for the hypolipidemic activity on Acyl-COA cholesterol acyltransferase in CF1 mice after 16 days of oral administration at a dose of 20 mg/kg. It is filed as functional, organism-based. On the set-up: dose 20 mg/kg. The essentials: as §2

In data set [7] the test system is Mus musculus. Description: In Vivo effect for the hypolipidemic activity on phosphatidate phosphohydrolase in CF1 mice after 16 days administered orally at a dose of 40 mg/kg. On the set-up: dose 40 mg/kg. Type of data set: organism-based. Put shortly: as §2
Data set [8] deals with Rattus norvegicus. Description: Compound was evaluated for the hypolipidemic activity at 20 mg/kg per day orally for 14 days on protein content in rat liver. The settings on record: route oral. It is filed as functional. The essentials:
as §1

The target in data set [9] is Cholesterol 7-alpha-hydroxylase (Cytochrome P450 7A1) (Mus musculus, UniProt Q64505). The data set can be described thus: In vivo effect on Cholesterol 7-alpha-hydroxylase activity in CF1 mice after 16 days at 10 mg/kg oral dose. Type of data set: functional, organism-based. The settings on record: read-out: Control. On the set-up: dose 10 mg/kg, route oral. The essentials:
as §2

The target in data set [10] is T2, Sterol O-acyltransferase 1 (Mus musculus). Description: In Vivo effect for the hypolipidemic activity on Acyl-COA cholesterol acyltransferase in CF1 mice after 16 days of oral administration at a dose of 10 mg/kg. Type of data set: functional, organism-based. Also noted: dose 10 mg/kg. Put shortly:
as §2

Sequence of Cholesterol 7-alpha-hydroxylase (Cytochrome P450 7A1) (Q64505 whole entry): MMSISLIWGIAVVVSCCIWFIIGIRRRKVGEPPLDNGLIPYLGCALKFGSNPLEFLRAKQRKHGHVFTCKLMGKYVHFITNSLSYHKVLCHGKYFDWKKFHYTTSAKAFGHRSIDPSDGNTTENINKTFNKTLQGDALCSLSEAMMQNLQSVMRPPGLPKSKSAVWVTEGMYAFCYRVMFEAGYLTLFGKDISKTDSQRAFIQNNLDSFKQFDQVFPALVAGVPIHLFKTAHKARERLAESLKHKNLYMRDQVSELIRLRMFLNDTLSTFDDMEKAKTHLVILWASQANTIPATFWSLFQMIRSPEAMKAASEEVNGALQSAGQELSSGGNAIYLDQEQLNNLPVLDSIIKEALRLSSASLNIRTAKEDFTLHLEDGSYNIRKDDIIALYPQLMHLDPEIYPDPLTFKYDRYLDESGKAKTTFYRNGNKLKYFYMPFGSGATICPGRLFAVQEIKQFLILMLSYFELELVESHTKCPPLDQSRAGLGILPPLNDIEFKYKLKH

For the molecule `COc1ccc(C2C(=O)c3ccccc3C2=O)cc1` [ANISINDIONE], the Control in [1] was found to be 29%; in data set [2], 69%; in data set [3], 136%; in data set [4], 100%; in data set [5], 51%; in data set [6], 48%. For the same molecule, the Control was determined as 57% in [7], 100% in data set [8] and 92% in data set [10]. Besides, the activity at 384 h in data set [9] came out at 52%.

The record behind these values is ChEMBL document CHEMBL1123129, “Hypolipidemic activity of indan-1,3-dione derivatives in rodents” (J Med Chem, 1985).
